Source: PubChem
KCNK9 block: human KCNK9 channel inhibition. B-score at 10 µM. HEK293 KCNK9, FluxOR thallium flux fluorescence; stronger effect = lower value. hit rate 1.2% among 310,000;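 active means ratio B-score over 3 SD below the library mean, with starting fluorescence within 5 SD of its mean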;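 further: negative B-score means less thallium flux so channel inhibition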
KCNK3 inh: human KCNK3 channel inhibition, primary screen | O14649 | CHO-KCNK3 thallium flux, FluxOR fluorescence; stronger effect = lower value | B-score at 10 µM | hit rate 0.84% among 340,000 | AID 602410;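 active means B-score under library mean minus 4 SD, starting fluorescence ratio at most library mean plus 5 SD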;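 further: more negative B-score means stronger inhibition of thallium flux through KCNK3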
hERG rescue: shields human hERG channel from block by proarrhythmic agents; Q12809; CHO-hERG, FluxOR thallium flux, dofetilide IC70 present; activation (rescue from dofetilide block), less the hit threshold, % at 10 µM; hit rate 0.51% among 310,000;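 active means activation above the mean of controls blocked by dofetilide plus 5 SD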;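 further: thallium influx through hERG after potassium depolarization seen as dye fluorescence rise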
KCNQ1 inh: blocks the human KCNQ1 potassium channel | CHO-K1 KCNQ1, FluxOR thallium flux fluorescence; stronger effect = higher value | B-score at 10 µM | hit rate 1.3% among 310,000 | AID 2642;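 active means compounds whose thallium flux B-score, printed positive for inhibition, exceeds three library SD while starting fluorescence stays within three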;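 further: channel opened by potassium depolarization with thallium stimulus after 20 min compound exposure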
KCNQ1 act: potentiators or activators of human KCNQ1 potassium channel. P51787. hit rate 0.35% among 310,000. B-score at 10 µM. CHO-K1 KCNQ1, thallium flux FluxOR fluorescence; stronger effect = higher value. AID 2648;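 active means fluorescence ratio B-score, a plate-corrected score, at least three library SD, with initial intensity B-score within 5 SD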
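System: CHO-K1 cells stably expressing KCNQ1 / Medium: assay buffer for compound exposure, DMSO matched across wells / Reagent: thallium- and potassium-containing depolarizing buffer / Compound: one concentration, matched DMSO / Incubation: 20 min compound pretreatment at room temperature / Measured by: kinetic FluxOR fluorescence, 10 s baseline plus 110 s post-stimulus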
Kir21 inh: Kir2.1 (mouse) channel inhibition; P35561; HEK293-Kir2.1, FluxOR thallium flux fluorescence; stronger effect = lower value; B-score at 10 µM; hit rate 0.85% among 310,000; AID 1672;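 active means fluorescence ratio B-score at or below minus 3 SD of library scores, with starting-brightness B-score within 2 SD, cut at about -4.2 in these data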;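 further: channel flux triggered by added potassium and thallium sulfate stimulus; B-score of peak minus minimum fluorescence over baseline after thallium stimulus; more negative B-score means stronger Kir2.1 block with less thallium influx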
Each line names hits and unclear results; the compound was inactive in the other large screens. Compounds with a hit are over-represented: about 3.7% of the library has one in this group of screens.

Cc1nc(N2CCC(C)CC2)c2c(C)c(C(=O)Nc3ccccc3C(F)(F)F)sc2n1	KCNK9 block -7.41
Cc1ccc(CN(C(=O)COc2cccc(C)c2C)C2CCS(=O)(=O)C2)o1 (centres undefined)	none
Cc1noc(C)c1CSc1nnc2scc(-c3ccccc3)n12	Kir21 inh -5.2
CC(=N/O)/C(C)=N\NC(=O)c1ccccn1	KCNQ1 inh 8
COc1ccc(C(C)=O)cc1CSc1nnc(Nc2ccc(C)cc2C)s1	none
CC(C)c1ccccc1OCCCCN1CCCCC1	Kir21 inh -5.05
O=C(NCCN1CCOCC1)c1cccc(S(=O)(=O)N2CCCCCC2)c1	hERG rescue 7.2
CCOC(=O)c1c(C)[nH]c(C)c1C(=O)CSc1nc2ccccc2n1CC	Kir21 inh -5.3
COc1ccc(/C=C/c2c(-c3ccc(OC)cc3)oc3ccc(-c4ccc(OC)cc4)cc23)cc1	none
Cc1ccc(C(C(=O)NC(C)(C)C)N(Cc2cccnc2)C(=O)C(=O)NC2CCCCC2)o1 (centres undefined)	hERG rescue 33
O=C(NCc1ccco1)c1ccccc1NS(=O)(=O)c1ccc(Cl)s1	none
N#C/C(=C/Nc1ccccc1F)S(=O)(=O)c1ccc(Cl)cc1	none
Cc1ccc(-n2c(SCc3cn4ccsc4n3)nc3ccccc3c2=O)cc1	KCNQ1 inh 7
CCCCN1C(=O)C2(OCCCO2)c2cccc(C)c21	none
Cc1cc(NC(=O)CSc2nc(-c3ccccc3Cl)nc3c2c(=O)n(C)c(=O)n3C)no1	hERG rescue 5.4
COc1ccccc1OCCNC(=O)CSC(=S)N1CCCC1	none
O=C(N/N=C1/SCC(=O)N1Cc1ccco1)c1ccccc1F	none
COC(=O)c1ccccc1NC(=S)N(Cc1ccc2c(c1)OCO2)Cc1cc2cccc(C)c2[nH]c1=O	none
O=C(CN(C(=O)CCC(=O)Nc1ccccn1)c1ccc(F)cc1)NCc1ccc(F)cc1	none
Cc1ccc(C(C[N+](=O)[O-])c2c(-c3ccccc3O)[nH][nH]c2=O)cc1 (centres undefined)	Kir21 inh -9.49
Cc1ccc2[nH]c(=O)c(CN(Cc3ccccc3)C(=S)NCCCN(C)C)cc2c1	Kir21 inh -4.65
Cc1cc(/C=C2/SC(=S)N(c3cccc(C(F)(F)F)c3)C2=O)c(C)n1-c1cccnc1	KCNQ1 inh 6
CCN(CC)CCCNc1nc2cc(OC)c(OC)cc2c2nc(-c3ccccc3)nn12	none
COC(=O)C(Cc1ccccc1)NC(=O)CNC(=O)c1ccc(Br)cc1 (centres undefined)	KCNK9 block -7.1
Cn1nc(C(F)(F)F)c(-c2ccc(Br)cc2)c1NC(=O)c1nccnc1C(=O)O	none
Cc1c(Cl)cccc1NC(=O)CN1CCC(C(O)(c2ccccc2)c2ccccc2)CC1	KCNQ1 inh 11
COc1nnc(-c2ccc(N3CCOCC3)c(NC(=O)C3CCCCC3)c2)c2ccccc12	none
S=C(NCCSCc1ccc(Cl)cc1)Nc1ccccc1	none
N#CC1=C(N)NC(SCc2ccccc2)=C(C#N)C12CCCCC2	none
CC(=O)c1cccc(NC(=O)N2CCC(NC(=O)C34CC5CC(CC(C5)C3)C4)CC2)c1	none
Nc1cc2c(cc1[N+](=O)[O-])OCCOCCOCCO2	hERG rescue 6.4
O=S(=O)(NC1CCCCC1Oc1ccccc1)c1ccccc1 (centres undefined)	Kir21 inh -5.4
COc1ccc(N(Cc2cc3cccc(C)c3[nH]c2=O)S(=O)(=O)c2ccc(Cl)cc2)cc1	KCNK9 block -7.5
CN(C)c1ccc(/C=C/C(O)=C2/C(=O)N(C)C3(C)CC2c2ccccc2O3)cc1 (centres undefined)	KCNQ1 inh 7 (no result: KCNK3 inh)
CCOc1ccc(Br)cc1S(=O)(=O)Nc1ccc(NC(=O)c2ccccc2C)cc1	KCNK9 block -7.4
Cc1ccc(C(=O)CC(=O)c2ccc(C)cc2O)cc1	hERG rescue 11
COc1ccc(CC(=O)NNC(=O)c2ccc(NC(C)=O)cc2)cc1	none
CN(Cc1ccccc1)C(=O)c1cccc(NC(=O)Cc2ccc(NC(=O)C3CCN(C(=O)C4CCC4)CC3)cc2)c1	none (no result: KCNK9 block, hERG rescue, KCNQ1 inh, KCNQ1 act, Kir21 inh)
COc1c(C(=O)Nc2nccs2)ccc2ccccc12	none
CC(C)n1c(SCc2ccccc2F)nc2c1c(=O)n(C)c(=O)n2C	Kir21 inh -4.6
COc1ccc(N(CC(=O)N2CCN(c3ccccc3)CC2)S(=O)(=O)c2ccc(C)cc2)cc1	none
CCN(C(=O)COC(=O)c1cc(-c2cccc3ccccc23)nc2ccccc12)C1CCS(=O)(=O)C1 (centres undefined)	KCNK9 block -7.1
O=C1C(C2=NC(c3ccccn3)C3C(=O)N(c4ccccc4)C(=O)C23)=C(O)c2ccccc21 (centres undefined)	none
Cc1ccc(C2=NOC(C)(c3nnc(-c4cccc(Cl)c4)o3)C2)cc1 (centres undefined)	none
COc1ccc(NC2CCCN(C(=O)CCc3cn[nH]c3)C2)cc1 (centres undefined)	none
N#Cc1c(/N=C/c2cccs2)sc2c1CCCCC2	KCNQ1 inh 6
CN(C)/C=N/C(=S)Nc1ccc(Br)cc1F	none
CCCCc1c(C)nc2nc(SCc3ccc(Cl)cc3)[nH]n2c1=O	KCNQ1 inh 6
CCOC(=O)c1c(-c2ccc(C)o2)csc1NC(=O)COC(=O)c1cccs1	KCNK9 block -6.65
NC(=O)C1CCCN(C(=O)CCC(=O)c2cccs2)C1 (centres undefined)	none (no result: KCNK9 block, hERG rescue, KCNQ1 inh, KCNQ1 act, Kir21 inh)
N=C(N)SCc1cn(-c2ccccc2)nc1-c1ccc(Br)cc1	KCNK3 inh -13.7, KCNQ1 inh 11, Kir21 inh -7.05
O=C(c1cc(-c2ccccc2Cl)nc2ccccc12)N1CCN(c2ccccc2O)CC1	KCNQ1 inh 6
CN(C)CCCN(C(=O)c1ccc2c(c1)CCCC2)c1nc2ccc(Cl)cc2s1	Kir21 inh -4.3
COc1ccc(-c2n[nH]c(=S)n2-c2ccccc2C)cc1OC	none
CC(=O)Nc1ccc(N(C(=O)CNC(=O)c2ccco2)C(C(=O)NC2CCCC2)c2ccco2)cc1 (centres undefined)	none
O=C(O/N=C1\CCS(=O)(=O)c2sccc21)C1CC1	hERG rescue 5.0
CC([NH2+][O-])C(C)(C)NO (centres undefined)	none
CSc1nc2cc(Oc3cccc(Cl)c3Cl)c(Cl)cc2[nH]1	KCNK3 inh -11.3, KCNQ1 inh 14
COC(=O)c1ccc(COC(=O)[C@@H]2CC(O)CN2S(=O)(=O)c2ccccc2[N+](=O)[O-])cc1 (some centres undefined)	none
Cc1cccn(Cc2c(F)cccc2Cl)c1=O	none
COc1ccc(C2c3ccsc3CCN2C(C)=O)cc1 (centres undefined)	none
